Experimental findings from ChEMBL document CHEMBL1667737, “Cytochrome P450 3A4 inhibitory constituents of the wood of Taxus yunnanensis” (J Nat Prod, 2011) are described below.

Series [1] concerns the target Cytochrome P450 2D6 (Homo sapiens, UniProt P10635). Briefly: Inhibition of CYP2D6 after 30 mins by fluorometric assay. The format is ADME. A digest of the protocol:
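cDNA-expressed CYP2D6 in insect cell microsomes with AMMC ([…] in the enzyme/substrate mix), in pH 7.4 phosphate buffer with an NADP+/glucose-6-phosphate/G6PDH/MgCl2 regenerating system. Compound in MeOH, eight-point 1:3 serial dilution. 10 min prewarm, then 30 min at 37 °C. Stopped with acetonitrile–Tris. Triplicate; IC50 by linear interpolation.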

Series [2] addresses Cytochrome P450 3A4 (Homo sapiens, UniProt P08684). Briefly: Inhibition of CYP3A4 after 30 mins by fluorometric assay. The format is ADME. A digest of the protocol:
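cDNA-expressed CYP3A4 in insect cell microsomes (with insect cell control protein) O-dealkylating 7-benzyloxy-4-trifluoromethylcoumarin to fluorescent 7-HFC. Samples in MeOH, 8-point 1:3 serial dilutions in pH 7.4 potassium phosphate with an NADP+/glucose-6-phosphate/G6PDH/MgCl2 regenerating system. 10 min prewarm, 30 min at 37 °C, stopped with acetonitrile–Tris base. Triplicate; IC50 by linear interpolation.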

Each structure is given as a SMILES string. A value given as a limit tells only on which side of the number the result lay.

For orientation: IC50 means the concentration that gives 50% inhibition.

Cytochrome P450 3A4, sequence (P08684 whole entry): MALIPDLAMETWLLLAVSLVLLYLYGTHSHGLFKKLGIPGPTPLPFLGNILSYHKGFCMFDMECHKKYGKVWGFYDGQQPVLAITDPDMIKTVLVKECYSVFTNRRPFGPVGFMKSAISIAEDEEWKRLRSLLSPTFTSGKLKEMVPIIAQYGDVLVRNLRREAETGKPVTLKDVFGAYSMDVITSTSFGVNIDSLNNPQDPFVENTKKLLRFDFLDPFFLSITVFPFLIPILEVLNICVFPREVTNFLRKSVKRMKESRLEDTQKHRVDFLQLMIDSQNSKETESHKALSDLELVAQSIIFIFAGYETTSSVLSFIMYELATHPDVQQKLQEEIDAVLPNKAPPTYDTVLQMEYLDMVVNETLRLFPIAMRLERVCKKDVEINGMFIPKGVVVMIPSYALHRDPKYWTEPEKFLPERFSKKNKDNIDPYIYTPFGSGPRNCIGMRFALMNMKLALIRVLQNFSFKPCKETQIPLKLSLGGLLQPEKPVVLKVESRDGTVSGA
Cytochrome P450 2D6, sequence (P10635 whole entry): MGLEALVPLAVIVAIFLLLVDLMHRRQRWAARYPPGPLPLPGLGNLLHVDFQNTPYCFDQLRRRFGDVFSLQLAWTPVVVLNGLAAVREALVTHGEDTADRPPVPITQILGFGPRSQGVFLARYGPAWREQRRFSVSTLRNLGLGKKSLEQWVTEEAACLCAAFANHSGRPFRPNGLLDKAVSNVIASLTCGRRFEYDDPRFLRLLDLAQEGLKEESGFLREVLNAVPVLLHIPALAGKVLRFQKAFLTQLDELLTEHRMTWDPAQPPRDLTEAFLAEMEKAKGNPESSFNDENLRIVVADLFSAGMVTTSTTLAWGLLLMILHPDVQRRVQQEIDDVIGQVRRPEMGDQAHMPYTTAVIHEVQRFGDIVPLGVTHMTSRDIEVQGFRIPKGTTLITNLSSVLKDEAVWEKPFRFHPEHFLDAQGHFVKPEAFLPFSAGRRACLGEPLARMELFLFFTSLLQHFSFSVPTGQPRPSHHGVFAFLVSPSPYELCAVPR

Take `COc1cc([C@H]2c3cc(O)c(OC)cc3C[C@@H](CO)[C@@H]2CO)ccc1O` [ISOLARICIRESINOL]: the IC50 in series [1] (read-out: IC50) is 97.7 µM; in series [2] (read-out: IC50) it was greater than 100 µM.
Turning to `COc1cc2c(cc1O)[C@H](c1ccc(O)c(O)c1)[C@@H](CO)[C@H](CO)C2` [ISOTAXIRESINOL], the half-inhibitory concentration (IC50) result in series [1] and in series [2] was “Not Active” in each case.
As for `COc1cc([C@@H](O)[C@@H]2CO[C@H](c3ccc(O)c(OC)c3)[C@H]2CO)ccc1O` [TANEGOOL], the IC50 result in series [1] and in series [2] was “Not Active” each time.
Regarding `COc1cc([C@H]2OC[C@H]([C@@H](O)c3ccc(O)c(OC)c3)[C@@H]2CO)ccc1O`, the IC50 in series [1] (read-out: IC50) is greater than 100 µM; in series [2] (read-out: IC50), 66.5 µM.
Turning to `COc1cc2c(cc1O)C(=O)[C@@H](CO)[C@H](CO)C2`, the IC50 result in series [1] and in series [2] was “Not Active” in each case.
With `COc1cc([C@H](O)[C@H]2CO[C@H](c3ccc(O)c(O)c3)[C@H]2CO)ccc1O` [(7R)-7-HYDROXYTAXIRESINOL], the IC50 result in series [1] and in series [2] was “Not Active” throughout.
Regarding `COc1cc(C[C@H]2CO[C@H](c3ccc(O)c(O)c3)[C@H]2CO)ccc1O` [TAXIRESINOL], the values for the 50% inhibitory concentration (IC50) in series [1] (read-out: IC50) and in series [2] (read-out: IC50) were 68.1 µM and 85.6 µM, respectively.
For `COc1cc(C[C@@H](CO)[C@H](CO)Cc2ccc(O)c(OC)c2)ccc1O` [(+)-SECOISOLARICIRESINOL] the same measures were greater than 100 µM and 47.3 µM.
The corresponding values for `COc1cc(C[C@H]2CO[C@H](c3ccc(O)c(OC)c3)[C@H]2CO)ccc1O` [LARICIRESINOL] are greater than 100 µM and 25.6 µM.
For `COc1cc([C@H]2c3cc(O)c(OC)cc3C[C@H]3C(=O)OC[C@H]23)ccc1O` [ALPHA-CONIDENDRIN] the same measures were 17.7 µM and 0.2 µM.
In the case of `COc1cc([C@@H]2Oc3cc(CCCO)ccc3O[C@H]2CO)ccc1O`, the half-maximal inhibitory concentration (IC50) in series [1] (read-out: IC50) was greater than 100 µM; in series [2] (read-out: IC50), 54.2 µM.
